The values that follow come from ChEMBL document CHEMBL2390943, “Synthesis and preliminary evaluation steroidal antiestrogen-geldanamycin conjugates” (Bioorg Med Chem Lett, 2013).

Assay [1] has as its target T1, Estrogen receptor (Homo sapiens) (UniProt P03372).
T1 sequence (whole entry): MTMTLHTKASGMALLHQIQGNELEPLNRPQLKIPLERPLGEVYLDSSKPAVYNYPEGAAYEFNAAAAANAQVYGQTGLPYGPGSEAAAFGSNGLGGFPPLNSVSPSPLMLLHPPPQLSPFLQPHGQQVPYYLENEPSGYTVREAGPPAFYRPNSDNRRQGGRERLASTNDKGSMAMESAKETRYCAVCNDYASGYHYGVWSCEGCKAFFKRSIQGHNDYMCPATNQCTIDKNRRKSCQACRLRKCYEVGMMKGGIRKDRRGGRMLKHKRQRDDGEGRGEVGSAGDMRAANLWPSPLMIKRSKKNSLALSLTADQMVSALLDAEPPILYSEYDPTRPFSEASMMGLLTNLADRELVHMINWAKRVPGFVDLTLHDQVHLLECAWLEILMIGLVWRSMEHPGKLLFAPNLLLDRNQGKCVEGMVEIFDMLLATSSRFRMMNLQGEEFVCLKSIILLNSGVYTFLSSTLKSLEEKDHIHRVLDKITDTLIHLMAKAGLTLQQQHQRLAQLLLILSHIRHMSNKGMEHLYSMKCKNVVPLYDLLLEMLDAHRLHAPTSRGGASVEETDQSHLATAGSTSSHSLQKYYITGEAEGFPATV
As to the kind of experiment: Relative binding affinity to estrogen receptor-alpha (unknown origin).

Assay [2] has as its system MCF7. In words: Antiproliferative activity against human MCF7 cells expressing estrogen receptor after 72 hrs. Format: functional, cell-based. As to conditions: MCF7, 72 h. In outline:
(§1)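 Proliferation inhibition was measured in MCF-7 (ER-expressing) and SKBr3 (ER-lacking) human breast cancer cells. IC50 was taken as the concentration giving 50% inhibition.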

The subject of assay [3] is SK-BR-3. As to the kind of experiment: Antiproliferative activity against estrogen receptor deficient human SKBR3 cells after 72 hrs. Format: functional, cell-based. As to conditions: SK-BR-3, 72 h. A digest of the protocol:
as §1

Assay [4] deals with MCF7. As to the kind of experiment: Ratio of IC50 for estrogen receptor deficient human […] cells to IC50 for human MCF7 cells expressing estrogen receptor. It counts as functional.

As usually defined, the IC50 is the concentration that gives 50% inhibition. The low end stands for inhibition by little substance, the high end for a need for much substance.

`CO[C@@]12[C@H](COC(N)=O)C3=C(C(=O)C(C)=C(NCc4cn(CCOCCOCCOc5ccc([C@H]6C[C@]7(C)[C@@H](O)CC[C@H]7[C@@H]7CCc8cc(O)ccc8[C@H]76)cc5)nn4)C3=O)N1C[C@H]1[C@@H]2N1C` (stereo not given in full): in assay [1], the RBA came to 7%.

The compound `CO[C@H]1/C=C\C=C(/C)C(=O)NC2=CC(=O)C(NCCCCCNC(=O)c3ccc(CC4CCCCc5c(nnn5CCOc5ccc([C@H]6C[C@]7(C)[C@@H](O)CC[C@H]7[C@@H]7CCc8cc(O)ccc8[C@H]76)cc5)C4(F)F)cc3)=C(C[C@@H](C)C[C@H](OC)[C@H](O)[C@@H](C)/C=C(\C)[C@@H]1OC(N)=O)C2=O` (stereo in doubt) showed an IC50 in assay [2] of 15200 nM.

On to `CO[C@H]1/C=C\C=C(/C)C(=O)NC2=CC(=O)C(NCCOCCOCCOCCc3cn(CN(C)CCOc4ccc([C@H]5C[C@]6(C)[C@@H](O)CC[C@H]6[C@@H]6CCc7cc(O)ccc7[C@H]65)cc4)nn3)=C(C[C@@H](C)C[C@H](OC)[C@H](O)[C@@H](C)/C=C(\C)[C@@H]1OC(N)=O)C2=O` (stereo in doubt), for which the IC50 came out at 41 nM in assay [3] and 102 nM in assay [2].

`C#CCN(C)CCOc1ccc([C@H]2C[C@]3(C)[C@@H](O)CC[C@H]3[C@@H]3CCc4cc(O)ccc4[C@H]32)cc1`: the RBA in assay [1] worked out at 39%.

`CO[C@H]1/C=C\C=C(/C)C(=O)NC2=CC(=O)C(NCc3cn(CCOc4ccc([C@H]5C[C@]6(C)[C@@H](O)CC[C@H]6[C@@H]6CCc7cc(O)ccc7[C@H]65)cc4)nn3)=C(C[C@@H](C)C[C@H](OC)[C@H](O)[C@@H](C)/C=C(\C)[C@@H]1OC(N)=O)C2=O` (stereo in doubt): the figures for the IC50 in assay [3] and in assay [2] were 710 nM and 1150 nM, respectively.

Consider `COc1cccc2c1C(=O)c1c(O)c3c(c(O)c1C2=O)C[C@@](O)(/C(CO)=N/NC(=O)c1ccc(OCCOCCOCCOCCOCc2cn(CCOCCOCCOCCN(C)CCOc4ccc([C@H]5C[C@]6(C)[C@@H](O)CC[C@H]6[C@@H]6CCc7cc(O)ccc7[C@H]65)cc4)nn2)cc1)C[C@@H]3O[C@H]1C[C@H](N)[C@H](O)[C@H](C)O1`, for which the “Ratio IC50” value in assay [4] was determined as 7.

As to `COC1=C2C[C@@H](C)C[C@H](OC)[C@H](O)[C@@H](C)/C=C(\C)[C@H](OC(N)=O)[C@@H](OC)/C=C\C=C(/C)C(=O)NC(=CC1=O)C2=O` [GELDANAMYCIN], the IC50 came to 8.5 nM in assay [3] and 9.8 nM in assay [2].
